pEC50, pIC50: −log10 of the molar value.
What was measured:
[1] = tested on: Rattus norvegicus; experiment: In vivo inhibition of PI3Kdelta in collagen-induced Lewis rat arthritis model at 10 mg/kg administered bid through oral gavage at 2 to 12 hrs on 3rd and 7th day of compound dosing; assay type: functional
Procedure, shortened: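 CIA Lewis rats dosed orally twice daily; plasma drug levels measured in blood samples taken at set times post-dose on days 3 and 7; trough PI3Kδ inhibition estimated from EC50/EC90 of the rat whole-blood ex vivo BCR-induced B-cell activation assay.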

[2] = tested on: Rattus norvegicus; experiment: Antiarthritis activity in collagen-induced Lewis rat arthritis model assessed as reduction in pannus formation at 1.07 mg/kg administered bid through oral gavage for 7 days measured every day started on day 9 and continuing through day 16 of compound dosing relative to vehicle-treated control; assay type: functional; set-up: scale not given: the % may be the effect or the level left
Procedure, shortened: (§1)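 Female Lewis rats with established collagen-induced arthritis dosed orally by gavage twice daily for 7 days (study days 10–16) with vehicle, 0.34, 1.07, 4.6 or 10 mg/kg, or dexamethasone 0.03 mg/kg; right and left ankle diameters by caliper daily, days 9–16; ankle and knee sections graded 0–5 per histopathology parameter; p < 0.05 versus arthritis + vehicle.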

[3] = Volume of distribution at steady state in beagle dog at 1 mg/kg, iv administered via infusion over 30 mins measured after 24 hrs by LC/MS/MS analysis; assay type: ADME, organism-based, Canis lupus familiaris; settings: in vivo, read-out: Vdss
Procedure, shortened: (§2)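 Dogs, n=3 per route; iv dose 1 mg/kg in 5% ethanol/55% PEG 400/40% citrate buffer pH 2; oral dose 5 mg/kg in 15% Captisol (w/v) in water; plasma pharmacokinetics.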

[4] = tested on: Rattus norvegicus; experiment: Antiarthritis activity in collagen-induced Lewis rat arthritis model assessed as reduction of periosteal bone width at 1.07 mg/kg administered bid through oral gavage for 7 days measured every day started on day 9 and continuing through day 16 of compound dosing relative to vehicle-treated control; assay type: functional; set-up: scale not given: the % may be the effect or the level left; procedure, shortened: as §1
[5] = Plasma clearance in Lewis rat at 1 mg/kg, iv administered via infusion over 30 mins measured after 24 hrs by LC/MS/MS analysis; assay type: ADME, organism-based
Procedure, shortened: (§3)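 Female Lewis rats, n=3 per route; 30-min iv infusion at 1 mg/kg and oral dose at 5 mg/kg, both in 30% PEG 400/70% water; plasma concentration-time profiles sampled to 24 h; values as mean ± SD.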

[6] = tested on: Rattus norvegicus; experiment: Antiarthritis activity in collagen-induced Lewis rat arthritis model assessed as reduction in cartilage damage administered bid through oral gavage for 7 days measured every day started on day 9 and continuing through day 16 of compound dosing; assay type: functional; procedure, shortened: as §1
[7] = Clearance in human hepatocytes at 1 uM by LC/MS/MS analysis; assay type: ADME, cell-based, Hepatocyte
Procedure, shortened: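 Human hepatocytes, incubated with and without the aldehyde oxidase inhibitor raloxifene; predicted clearance calculated from turnover.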

[8] = tested on: Rattus norvegicus; experiment: In vivo inhibition of PI3Kdelta in collagen-induced Lewis rat arthritis model at 0.34 mg/kg administered bid through oral gavage at 2 to 12 hrs on 3rd and 7th day of compound dosing; assay type: functional
Procedure, shortened: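 Female Lewis rats with established collagen-induced arthritis got vehicle or drug by oral gavage twice daily for 7 days (study days 10–16). Blood was sampled at set times after dosing on days 3 and 7 for plasma drug levels. PI3Kδ inhibition was inferred from those levels against EC50/EC90 values from a rat whole-blood ex vivo anti-IgD (BCR)-stimulated B-cell activation assay.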

[9] = organism: Homo sapiens; experiment: Selectivity ratio of IC50 for human recombinant PI3Kbeta to IC50 for human full length PI3Kdelta catalytic subunit/p85alpha
Procedure, shortened: (§4)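 Ratio calculated from the isoform-specific PI3K IC50 values, with enzyme assays run in quadruplicate.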

[10] = Plasma clearance in beagle dog at 1 mg/kg, iv administered via infusion over 30 mins measured after 24 hrs by LC/MS/MS analysis; assay type: ADME, organism-based, Canis lupus familiaris; procedure, shortened: as §2
[11] = organism: Homo sapiens; experiment: Selectivity ratio of IC50 for human full length PI3Kgamma to IC50 for human full length PI3Kdelta catalytic subunit/p85alpha; procedure, shortened: as §4
[12] = tested on: Rattus norvegicus; experiment: Antiarthritis activity in collagen-induced Lewis rat arthritis model assessed as reduction in pannus formation administered bid through oral gavage for 7 days measured every day started on day 9 and continuing through day 16 of compound dosing; assay type: functional; procedure, shortened: as §1
[13] = molecular target: PI3-kinase p110-delta/p85-alpha (Homo sapiens, UniProt O00329); experiment: Inhibition human full length PI3Kdelta catalytic subunit/p85alpha assessed as formation of PIP3 after 30 mins by europium labeled GRP-based TR-FRET assay; assay type: protein-complex assay
Sequence of PI3-kinase p110-delta/p85-alpha (P27986 whole entry): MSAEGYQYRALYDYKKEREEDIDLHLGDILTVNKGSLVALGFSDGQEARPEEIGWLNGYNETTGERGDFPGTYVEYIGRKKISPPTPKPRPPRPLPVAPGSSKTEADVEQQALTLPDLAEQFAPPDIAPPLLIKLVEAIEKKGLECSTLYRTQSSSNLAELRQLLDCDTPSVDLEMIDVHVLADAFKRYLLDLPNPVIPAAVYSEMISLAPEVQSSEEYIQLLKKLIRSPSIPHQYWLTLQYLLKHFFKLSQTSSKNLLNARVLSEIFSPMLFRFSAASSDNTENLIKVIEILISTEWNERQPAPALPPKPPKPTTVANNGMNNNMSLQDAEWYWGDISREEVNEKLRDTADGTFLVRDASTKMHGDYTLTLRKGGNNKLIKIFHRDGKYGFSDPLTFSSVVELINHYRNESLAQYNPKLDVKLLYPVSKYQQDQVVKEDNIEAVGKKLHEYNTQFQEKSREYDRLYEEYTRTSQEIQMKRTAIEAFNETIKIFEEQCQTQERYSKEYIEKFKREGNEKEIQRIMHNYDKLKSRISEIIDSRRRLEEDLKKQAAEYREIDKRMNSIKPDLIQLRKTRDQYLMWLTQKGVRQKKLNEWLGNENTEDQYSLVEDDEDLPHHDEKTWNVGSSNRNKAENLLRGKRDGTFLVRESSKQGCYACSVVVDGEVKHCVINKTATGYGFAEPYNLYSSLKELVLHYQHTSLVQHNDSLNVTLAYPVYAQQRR
Sequence of PI3-kinase p110-delta/p85-alpha (O00329 whole entry): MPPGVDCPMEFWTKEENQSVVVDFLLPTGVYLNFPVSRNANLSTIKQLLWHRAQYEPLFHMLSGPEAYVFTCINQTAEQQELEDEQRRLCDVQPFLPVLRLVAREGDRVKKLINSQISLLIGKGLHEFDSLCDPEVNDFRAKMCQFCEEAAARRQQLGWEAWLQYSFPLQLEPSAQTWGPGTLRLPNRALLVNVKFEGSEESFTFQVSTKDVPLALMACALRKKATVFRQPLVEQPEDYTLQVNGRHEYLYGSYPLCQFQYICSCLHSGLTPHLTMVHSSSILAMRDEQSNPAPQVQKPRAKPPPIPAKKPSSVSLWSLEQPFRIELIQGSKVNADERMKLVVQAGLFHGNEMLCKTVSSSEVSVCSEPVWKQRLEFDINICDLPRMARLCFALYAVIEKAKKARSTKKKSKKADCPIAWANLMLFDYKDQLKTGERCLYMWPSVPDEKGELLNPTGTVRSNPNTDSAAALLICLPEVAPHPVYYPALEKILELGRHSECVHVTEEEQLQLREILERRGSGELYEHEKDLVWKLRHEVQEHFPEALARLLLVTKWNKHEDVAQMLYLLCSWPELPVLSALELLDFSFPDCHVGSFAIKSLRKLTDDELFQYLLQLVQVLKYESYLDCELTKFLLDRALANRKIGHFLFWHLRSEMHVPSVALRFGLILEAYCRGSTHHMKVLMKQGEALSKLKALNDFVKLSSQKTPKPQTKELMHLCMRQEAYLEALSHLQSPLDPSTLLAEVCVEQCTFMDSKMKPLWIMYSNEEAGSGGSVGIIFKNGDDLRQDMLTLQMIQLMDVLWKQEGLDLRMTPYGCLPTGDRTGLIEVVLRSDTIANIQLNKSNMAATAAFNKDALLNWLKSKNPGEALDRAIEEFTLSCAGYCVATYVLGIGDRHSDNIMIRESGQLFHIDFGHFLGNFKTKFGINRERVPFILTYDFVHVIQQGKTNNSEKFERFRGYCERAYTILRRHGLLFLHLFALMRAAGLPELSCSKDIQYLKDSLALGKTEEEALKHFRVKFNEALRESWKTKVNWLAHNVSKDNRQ

[14] = tested on: Rattus norvegicus; experiment: In vivo inhibition of PI3Kdelta in rat B-cells assessed as reduction in […] cell activation; assay type: functional, organism-based
Procedure, shortened: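 Rat whole blood, ex vivo; B-cell activation stimulated by anti-IgD (BCR); EC50 and EC90 derived from inhibition of activation.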

[15] = Cmax in Lewis rat at 1 mg/kg, iv administered via infusion over 30 mins or at 5 mg/kg, po administered via gavage by LC/MS/MS analysis; assay type: ADME, organism-based; settings: in vivo; procedure, shortened: as §3
[16] = Oral bioavailability in beagle dog at 5 mg/kg administered through gavage measured after 24 hrs by LC/MS/MS analysis; assay type: ADME, organism-based, Canis lupus familiaris; settings: in vivo; procedure, shortened: as §2
[17] = Ratio of drug level in blood to plasma in Lewis rat; assay type: ADME, cell-free; settings: blood and plasma

## C[C@H](Nc1nc(N)nc(N)c1C#N)c1nc2cccc(F)c2c(=O)n1-c1cc(F)cc(F)c1
[1]
  inhibition in vivo at 10 mg/kg: > 90%
[2]
  Activity: 60%
[3]
  Vd: 1.3 L/kg
[4]
  Activity: 52%
[5]
  clearance: 12.3 mL/min/kg
[6]
  ED50: 1.5 mg/kg
[7]
  CLhep predicted at 1 µM: 5.67 mL/min/kg
[8]
  inhibition in vivo at 0.34 mg/kg: 25%
[9]
  Ratio IC50: 650
[10]
  clearance: 9.67 mL/min/kg
[11]
  Ratio IC50: 180
[12]
  ED50: 1.5 mg/kg
[13]
  pIC50: 8.66
[14]
  EC90: 100 nM
[14]; Rattus norvegicus
  pEC50: 7.69
[15]
  Cmax: 2830 nM
[16]
  bioavailability: 100%
[17]
  blood plasma ratio: 1.4

Reference: ChEMBL document CHEMBL3804828, “2,4,6-Triaminopyrimidine as a Novel Hinge Binder in a Series of PI3Kδ Selective Inhibitors” (J Med Chem, 2016)
